# Assay results collected from several papers.
# Compare with care: the assays were run in different laboratories.
# Cell line: CCRF-CEM
# Read-out: cell growth or viability
Structure (SMILES),assay,conditions,measurement,result
COc1cccc(Oc2ccccc2NC(=O)CNC(=O)c2cccc3ccccc23)c1,SRB,48 h,GI50,363 nM
O=C(CN1C(=O)SC(=Cc2ccccn2)C1=O)Nc1nc2ccccc2s1,MTT,48 h,CC50,11900 nM
COc1ccc(C(=O)/C=C/c2cccc(Cl)c2Cl)cc1S(N)(=O)=O,SRB,10 µM,inhibition,99%
O=C1C(=Cc2ccc(Cl)c(Cl)c2)CN(C(=O)C(Cl)Cl)CC1=Cc1ccc(Cl)c(Cl)c1,imaging,24 h,CC50,93.2 nM
COc1cc(-c2cn(-c3cc(=O)oc4ccc(Cl)cc34)nn2)cc(OC)c1OC,,48 h,CC50,37200 nM
COc1ccc(C(=O)/C=C/c2ccc3ccccc3c2)cc1S(N)(=O)=O,SRB,48 h,GI50,2600 nM
O=C1C(=Cc2ccc(F)c(F)c2)CN(C(=O)C(Cl)Cl)CC1=Cc1ccc(F)c(F)c1,imaging,24 h,CC50,99.3 nM
COc1ccc(-c2cn(-c3cc(=O)oc4ccc(Br)cc34)nn2)cc1,,48 h,CC50,9800 nM
